Activity calls are given as the source filed them. The calls are words filed in the database; no cut-off is given here.
What was measured:
Translocator protein [1] = molecular target: T1, Translocator protein (Homo sapiens, UniProt P30536); assay: Displacement of [3H]PK11195 from wild-type human TSPO expressed in HEK293 cell membranes after 90 mins by scintillation counting method
[2] = molecular target: Translocator protein (Rattus norvegicus) (UniProt P16257); assay: Binding affinity to TSPO in rat C6 glioma cells assessed as steroidogenic activity by measuring increase in pregnenolone level after 2 hrs by ELISA; format: cell-based
In short: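 C6 glioma cells plated at 1 x 10^5/well, after 24 h washed twice with ELISA buffer (HEPES-NaOH pH 7.4, 0.1% BSA, glucose, salts), then ligand 100 µM for 2 h in buffer containing trilostane 25 µM and SU10603 10 µM; vehicle 0.1% DMSO. Buffer collected, spun 1500 g, pregnenolone quantified by ELISA; n ≥ 3; one-way ANOVA with Dunnett's test.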

[3] = tested on: Translocator protein (Homo sapiens), P30536 [UNDEFINED MUTATION]; assay: Binding affinity to human TSPO A147T mutant expressed in HEK293 cells assessed as inhibition of cell viability at 100 uM incubated for 48 hrs by CellTiter Blue assay relative to control; format: cell-based
In short: (§1)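 Stably transfected WT or A147T TSPO HEK293 cells, 8.75 x 10^3/well on poly-L-lysine (100 µg/mL) plates for 24 h, then 100 µM ligand for 48 h. CellTiter Blue (resazurin) added for 4 h at 37 °C; fluorescence 530 ex/590 em; normalised to vehicle-treated cells; three independent experiments; two-way ANOVA with Dunnett's test.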

[4] = tested on: Translocator protein (Homo sapiens), P30536 [UNDEFINED MUTATION]; assay: Binding affinity to human TSPO A147T mutant expressed in HEK293 cells assessed as inhibition of cell proliferation at 100 uM incubated for 48 hrs by Brdu incorporation-based ELISA relative to control
In short: (§2)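 Stably transfected WT or A147T TSPO HEK293 cells, 8.75 x 10^3/well on poly-L-lysine-coated plates for 24 h, then 100 µM ligand for 48 h. BrdU added 4 h at 37 °C, BrdU incorporation ELISA stopped with 1 M sulfuric acid, absorbance 450 nm; normalised to vehicle-treated controls; n ≥ 3; two-way ANOVA with Dunnett's test.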

Translocator protein [5] = molecular target: T1, Translocator protein; assay: Binding affinity to wild-type human TSPO expressed in HEK293 cells assessed as inhibition of cell viability at 100 uM incubated for 48 hrs by CellTiter Blue assay relative to control; format: cell-based; in short: as §1
Translocator protein [6] = molecular target: T1, Translocator protein; assay: Binding affinity to wild-type human TSPO expressed in HEK293 cells assessed as inhibition of cell proliferation at 100 uM incubated for 48 hrs by Brdu incorporation-based ELISA relative to control; in short: as §2
Homo sapiens [7] = species: Homo sapiens; assay: Selectivity ratio of ki for human TSPO A147T mutant expressed in HEK293 cell membranes to ki for human TSPO expressed in HEK293 cell membranes; format: cell-based
In short: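 Membranes from stably transfected HEK293 cells (PBS/0.04% EDTA detachment, homogenised in Tris-HCl, washed by 48000 g spins), 20 µg protein/well for WT or 10 µg/well for A147T, incubated with 10 nM [3H]PK 11195 and competitor at log-spaced 3.1 nM–10 µM, 90 min, 4 °C.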

Homo sapiens [8] = species: Homo sapiens; assay: Selectivity ratio of ki for human TSPO A147T mutant expressed in HEK293 cells to ki for human TSPO expressed in HEK293 cells; format: cell-based
Translocator protein [9] = molecular target: T1, Translocator protein; assay: Displacement of [3H]PK11195 from wild-type human TSPO expressed in HEK293 cells after 90 mins by scintillation counting method; format: cell-based
Translocator protein [10] = molecular target: T1, Translocator protein; assay: Displacement of [3H]PK11195 from human TSPO A147T mutant expressed in HEK293 cells after 90 mins by scintillation counting method; format: cell-based
Translocator protein [11] = molecular target: T1, Translocator protein; assay: Potency index, ratio of PK11195 Ki to compound Ki for wild-type human TSPO expressed in HEK293 cell membranes; format: cell-based
[12] = tested on: Translocator protein (Homo sapiens), P30536 [UNDEFINED MUTATION]; assay: Potency index, ratio of PK11195 Ki to compound Ki for human TSPO A147T mutant expressed in HEK293 cell membranes; format: cell-based
Translocator protein [13] = molecular target: T1, Translocator protein; assay: Positive allosteric modulation of wild-type human TSPO expressed in HEK293 cells assessed as potentiation of PK11195-induced reduction in cell proliferation at 100 uM after 48 hrs by Brdu incorporation-based ELISA
In short: (§3)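 WT or A147T TSPO HEK293 cells (8.75 x 10^3/well, poly-L-lysine plates, 24 h) co-treated with 100 µM PK 11195 plus 100 µM ligand for 48 h; proliferation by BrdU ELISA (4 h BrdU labelling, 450 nm read); compared with PK 11195 alone; n ≥ 3; two-way ANOVA with Dunnett's test.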

[14] = tested on: Translocator protein (Homo sapiens), P30536 [UNDEFINED MUTATION]; assay: Positive allosteric modulation of human TSPO A147T mutant expressed in HEK293 cells assessed as potentiation of PK11195-induced reduction in cell proliferation at 100 uM after 48 hrs by Brdu incorporation-based ELISA; in short: as §3

Translocator protein (Rattus norvegicus), sequence (P16257 whole entry, looked up): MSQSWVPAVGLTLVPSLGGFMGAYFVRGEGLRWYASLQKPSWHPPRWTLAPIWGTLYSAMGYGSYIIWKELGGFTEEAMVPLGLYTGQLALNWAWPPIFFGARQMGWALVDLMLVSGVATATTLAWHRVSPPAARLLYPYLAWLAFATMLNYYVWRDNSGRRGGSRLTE
T1 sequence (P30536 whole entry): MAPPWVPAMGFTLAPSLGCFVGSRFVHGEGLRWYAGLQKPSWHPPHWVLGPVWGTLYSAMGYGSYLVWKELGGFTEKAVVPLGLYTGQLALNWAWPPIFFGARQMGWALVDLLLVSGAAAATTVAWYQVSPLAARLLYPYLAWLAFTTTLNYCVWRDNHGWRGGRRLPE
Translocator protein (Homo sapiens), P30536 [UNDEFINED MUTATION], sequence (P30536 whole entry, looked up, stated change not applied): as the sequence (P30536 whole entry) above

| Structure (SMILES) | Ki (Translocator protein [1]) [nM] | inhibition [3] | inhibition (Translocator protein [5]) | Ratio Ki (Homo sapiens [7]) | also measured |
| --- | --- | --- | --- | --- | --- |
| COc1cccc(CN(C)C(=O)Cn2c3ccccc3c3cc(Br)ccc32)c1 | > 10000 |  |  |  |  |
| CC[C@@H](C)N(C)C(=O)c1cc2ccccc2c(-c2ccccc2Cl)n1 |  | 68% | 65% |  | Activity [2]: Active; inhibition [4]: 81%; inhibition (Translocator protein [6]): 83% |
| CCN(Cc1ccc(F)cc1)C(=O)Cn1c2ccccc2c2ccccc21 | 694 |  |  | > 14.4 |  |
| CCN(Cc1ccccc1F)C(=O)Cn1c2ccccc2c2ccccc21 | 184 |  |  | 17 |  |
| CCN(Cc1ccc(OC)cc1)C(=O)Cn1c2ccccc2c2ccccc21 | 4740 |  |  | > 2.1 |  |
| CCN(Cc1ccccc1OC)C(=O)Cn1c2ccccc2c2ccccc21 | 1530 |  |  | 1 |  |
| CN(C)C(=O)Cn1c2ccccc2c2ccccc21 | > 10000 |  |  |  |  |
| CCN(Cc1ccc(NC(C)=O)cc1)C(=O)Cn1c2ccccc2c2ccccc21 | > 10000 |  |  |  |  |
| CCN(Cc1cccc(OC)c1)C(=O)Cn1c2ccccc2c2ccccc21 | 96.1 | inactive | inactive | 1 | Activity [2]: inactive; inhibition [4]: inactive; Ratio Ki (Homo sapiens [8]): 1.2; Ki (Translocator protein [9]): 217 nM; inhibition (Translocator protein [6]): inactive; Ki (Translocator protein [10]): 277 nM |
| CCN(Cc1cccc(F)c1)C(=O)Cn1c2ccccc2c2ccccc21 | 563 |  |  | > 17.8 |  |
| CCN(Cc1ccccc1NC(C)=O)C(=O)Cn1c2ccccc2c2ccccc21 | 243 |  |  | > 41.2 |  |
| COc1cccc(CN(C)C(=O)Cn2c3ccccc3c3cc(-c4ccc(Cl)cc4)ccc32)c1 | 3550 |  |  | 0.5 |  |
| CCN(Cc1ccccc1C(F)(F)F)C(=O)Cn1c2ccccc2c2ccccc21 | > 10000 |  |  |  |  |
| COc1cccc(CN(C)C(=O)Cn2c3ccccc3c3cc(-c4cccc(Cl)c4)ccc32)c1 | 201 |  |  | 3.2 |  |
| CCN(Cc1ccccn1)C(=O)Cn1c2ccccc2c2ccccc21 | > 10000 |  |  |  |  |
| COc1ccc(-c2ccc3c(c2)c2ccccc2n3CC(=O)N(C)Cc2cccc(OC)c2)cc1 | 6.6 | inactive | inactive | 3.8 | Ratio Ki (Translocator protein [11]): 3.4; Activity [2]: inactive; inhibition [4]: inactive; Ratio Ki (Homo sapiens [8]): 7.3; Ratio Ki [12]: 1.1; Ki (Translocator protein [9]): 3.2 nM; inhibition (Translocator protein [6]): inactive; Ki (Translocator protein [10]): 23.2 nM |
| CCN(Cc1ccc(C(F)(F)F)cc1)C(=O)Cn1c2ccccc2c2ccccc21 | > 10000 |  |  |  |  |
| CCN(Cc1cccnc1)C(=O)Cn1c2ccccc2c2ccccc21 | > 10000 |  |  |  |  |
| O=C(Cn1c2ccccc2c2ccccc21)NCc1ccccc1 | > 10000 |  |  |  |  |
| CCN(Cc1ccccc1)C(=O)Cn1c2ccccc2c2ccccc21 | 70 | inactive | inactive | 4.5 | inhibition [4]: inactive; inhibition (Translocator protein [6]): inactive |
| CCN(Cc1cccc(OC)c1)C(=O)Cn1c2ccccc2c2cc(-c3ccc(OC)cc3)ccc21 | 447 |  |  | 0.8 |  |
| COc1cccc(CN(C)C(=O)Cn2c3ccccc3c3cc(-c4ccccc4Cl)ccc32)c1 | 231 | inactive | inactive | 0.9 |  |
| CCN(Cc1cccc(OC)c1)C(=O)Cn1c2ccccc2c2cc(-c3ccccc3)ccc21 | 385 | inactive | inactive | 1.1 | inhibition [4]: Active; inhibition (Translocator protein [6]): inactive |
| CCN(Cc1cccc(OC)c1)C(=O)Cn1c2ccccc2c2cc(Br)ccc21 | 469 | inactive | inactive | 1 | inhibition [4]: inactive; inhibition (Translocator protein [6]): inactive |
| CN(Cc1ccccc1)C(=O)Cn1c2ccccc2c2ccccc21 | 53 | inactive | inactive | 2.5 | inhibition [4]: inactive; inhibition (Translocator protein [6]): inactive |
| CCN(Cc1ccncc1)C(=O)Cn1c2ccccc2c2ccccc21 | > 10000 |  |  |  |  |
| CCN(CC)C(=O)Cn1c2ccccc2c2ccccc21 |  |  |  | 5.9 |  |
| CCN(Cc1cccc(NC(C)=O)c1)C(=O)Cn1c2ccccc2c2ccccc21 | > 10000 |  |  |  |  |
| COc1cccc(CN(C)C(=O)Cn2c3ccccc3c3cc(-c4ccccc4)ccc32)c1 | 231 | inactive | inactive | 0.9 | inhibition [4]: inactive; Activity (Translocator protein [13]): Active; Activity [14]: Active; inhibition (Translocator protein [6]): inactive |
| CCN(Cc1cccc(C(F)(F)F)c1)C(=O)Cn1c2ccccc2c2ccccc21 | > 10000 |  |  |  |  |

— ChEMBL document CHEMBL4334481, “First Nondiscriminating Translocator Protein Ligands Produced from a Carbazole Scaffold” (J Med Chem, 2019)
